Assay [1] deals with T1, D(2) dopamine receptor (Bos taurus, UniProt P20288). The assay is described as follows: Inhibitory constant of compound in absence of Gpp(NH)p calculated for the low affinity components of the [3H]spiroperidol binding to Dopamine receptor D2. The procedure, abridged:
(§1)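 Bovine striatal membranes (150-200 µg protein) were incubated with 0.2 nM [3H]spiroperidol and varying N-propylnorapomorphine, with or without 100 µM Gpp(NH)p and 100 nM peptidomimetic, plus 50 nM ketanserin, for 1 h at 22 °C, then GF/B filtered. Nonspecific binding was set with 1.0 µM (+)-butaclamol. A two-site fit gave high/low-affinity fractions; Ki values came via Cheng-Prusoff. Mean ± SEM of 3-4 experiments.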

Assay [2] addresses T1, D(2) dopamine receptor. As to the kind of experiment: Inhibitory constant of compound in presence of Gpp(NH)p (Pre treated with 100 nM) calculated for the high affinity components of the [3H]spiroperidol binding to Dopamine receptor D2. The procedure, abridged:
as §1

For assay [3], the target named is T1, D(2) dopamine receptor. The assay is described as follows: Inhibitory constant of compound in presence of Gpp(NH)p (Pre treated with 100 nM) calculated for the low affinity components of the [3H]spiroperidol binding to Dopamine receptor D2. The procedure, abridged: as §1
Assay [4] concerns the target T1, D(2) dopamine receptor. The assay is described as follows: Inhibitory constant of compound in absence of Gpp(NH)p (Pretreated with 100 nM) calculated for the high affinity components of the [3H]spiroperidol binding to Dopamine receptor D2. The procedure, abridged:
as §1

In assay [5] the target is T1, D(2) dopamine receptor. The assay is described as follows: Inhibitory constant of compound in absence of Gpp(NH)p calculated for the high affinity components of the [3H]spiroperidol binding to Dopamine receptor D2. The procedure, abridged: as §1
Assay [6] has as its target T1, D(2) dopamine receptor. As to the kind of experiment: Inhibitory constant of compound in presence of Gpp(NH)p calculated for the high affinity components of the [3H]spiroperidol binding to Dopamine receptor D2. The procedure, abridged: as §1
The target of assay [7] is T1, D(2) dopamine receptor. The assay is described as follows: Inhibitory constant of compound in presence of Gpp(NH)p calculated for the low affinity components of the [3H]spiroperidol binding to Dopamine receptor D2. The procedure, abridged: as §1
Assay [8] addresses T1, D(2) dopamine receptor. The assay is described as follows: Inhibitory constant of compound in presence of Gpp(NH)p (Pre treated with 1 nM) calculated for the high affinity components of the [3H]spiroperidol binding to Dopamine receptor D2.
Assay [9] deals with T1, D(2) dopamine receptor. The assay is described as follows: Inhibitory constant of compound in absence of Gpp(NH)p (Pre treated with 1 nM) calculated for the high affinity components of the [3H]spiroperidol binding to Dopamine receptor D2.
In assay [10] the target is T1, D(2) dopamine receptor. As to the kind of experiment: Inhibitory constant of compound in absence of Gpp(NH)p (Pre treated with 100 nM) calculated for the high affinity components of the [3H]spiroperidol binding to Dopamine receptor D2. Summed up:
as §1

The target of assay [11] is T1, D(2) dopamine receptor. As to the kind of experiment: Inhibitory constant of compound in presence of Gpp(NH)p (Pre treated with 1 uM) calculated for the high affinity components of the [3H]spiroperidol binding to Dopamine receptor D2.
Assay [12] has as its target T1, D(2) dopamine receptor. As to the kind of experiment: Percentage of receptor in the high affinity form for the compound to Dopamine receptor D2 in absence of Gpp(NH)p (pre treated with 1 uM).
The target in assay [13] is T1, D(2) dopamine receptor. The assay is described as follows: Inhibitory constant of compound in absence of Gpp(NH)p (Pre treated with 1 uM) calculated for the high affinity components of the [3H]spiroperidol binding to Dopamine receptor D2.

Where a SMILES comes first, the peptide text is derived from it.

Ki and percent high-affinity form data for four compounds are collected here from BindingDB's records for doi:10.1021/jm970328b (University of Minnesota, 1997).

T1 sequence (P20288 whole entry): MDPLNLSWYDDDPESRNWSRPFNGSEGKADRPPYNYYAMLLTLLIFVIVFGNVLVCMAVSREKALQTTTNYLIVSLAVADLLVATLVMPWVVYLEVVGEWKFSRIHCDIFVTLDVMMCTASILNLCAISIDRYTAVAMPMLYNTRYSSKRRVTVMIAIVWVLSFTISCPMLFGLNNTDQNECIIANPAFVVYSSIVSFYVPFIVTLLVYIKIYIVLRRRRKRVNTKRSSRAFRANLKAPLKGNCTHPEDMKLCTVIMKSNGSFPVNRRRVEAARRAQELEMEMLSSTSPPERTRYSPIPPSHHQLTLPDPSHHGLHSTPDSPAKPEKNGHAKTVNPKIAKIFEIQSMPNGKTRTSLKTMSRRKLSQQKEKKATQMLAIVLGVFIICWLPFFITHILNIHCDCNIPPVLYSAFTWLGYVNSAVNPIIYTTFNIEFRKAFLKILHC

A word on the Ki: it is the dissociation constant of the complex between target and ligand, obtained from inhibition or displacement. With `CC(C)C[C@@H](C(=O)NCC(N)=O)N1CC(=O)N2CCC[C@H]2C1=O` [(S)-2-((S)-1,4-Dioxo-hexahydro-pyrrolo[1,2-a]pyrazin-2-yl)-4-methyl-pentanoic acid carbamoylmethyl-amide], the inhibition constant (Ki) was 120 nM on D(2) dopamine receptor [1]; 0.08 nM at D(2) dopamine receptor [2]; 104 nM on D(2) dopamine receptor [3]; 0.068 nM on D(2) dopamine receptor [4]; 0.08 nM at D(2) dopamine receptor [5]; 0.12 nM on D(2) dopamine receptor [6]. The Ki at D(2) dopamine receptor [7] was 172 nM.

In the case of `NC(=O)CN1CCC(N2CC(=O)N3CCC[C@H]3C2=O)C1=O` (stereo partly drawn) [2-[3-((2R,8aS)-1,4-Dioxo-hexahydro-pyrrolo[1,2-a]pyrazin-2-yl)-2-oxo-pyrrolidin-1-yl]-acetamide], the inhibition constant Ki is 69 nM on D(2) dopamine receptor [1]; 0.08 nM at D(2) dopamine receptor [5]; 0.05 nM on D(2) dopamine receptor [8]; 0.19 nM on D(2) dopamine receptor [6]; 50 nM on D(2) dopamine receptor [7]; 0.02 nM on D(2) dopamine receptor [9].

Consider `NC(=O)[C@H]1CS[C@@H]2CC(N3CC(=O)N4CCC[C@H]4C3=O)C(=O)N12` (stereo partly drawn) [(3S,7aR)-6-((2R,8aS)-1,4-Dioxo-hexahydro-pyrrolo[1,2-a]pyrazin-2-yl)-5-oxo-hexahydro-pyrrolo[2,1-b]thiazole-3-carboxylic acid amide], for which the Ki at D(2) dopamine receptor [10] is 0.066 nM; at D(2) dopamine receptor [1], 171 nM; on D(2) dopamine receptor [2], 0.067 nM; at D(2) dopamine receptor [3] it was 106 nM; on D(2) dopamine receptor [5], 0.098 nM; at D(2) dopamine receptor [6], 0.14 nM. Moreover, the Ki at D(2) dopamine receptor [7] is 183 nM.

For `CC(C)C[C@H](NC(=O)[C@@H]1CCCN1)C(=O)NCC(N)=O` [L-pro-L-leu-gly-NH2] (H-Pro-Leu-Gly-NH2), the Ki on D(2) dopamine receptor [1] is 73 nM; at D(2) dopamine receptor [11], 0.06 nM; on D(2) dopamine receptor [5], 0.09 nM; on D(2) dopamine receptor [6], 0.13 nM; at D(2) dopamine receptor [13], 0.04 nM; at D(2) dopamine receptor [7], 60 nM. At D(2) dopamine receptor [12], this compound displayed a percent high-affinity form of 61 nM.
